The source of these data is ChEMBL document CHEMBL1125822, “Quantitative structure-activity relationships of antitumor guanidinothiazolecarboxamides with survival enhancement for therapy in the 3LL Lewis lung carcinoma model” (1991).

In this experiment the test system is Lewis lung carcinoma cell line. The experiment is described as follows: Compound injected intraperitoneally for 8 days and was tested for mean of increased life span in female BDF mice injected intravenously with 3LL Lewis Lung adenocarcinoma into lateral tail vein before 2 days. Format: functional, Mus musculus. An outline of the steps: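 Female BDF1 mice (18–20 g) given 6×10^5 log-phase 3LL cells in 0.2 mL RPMI 1640 by lateral tail vein. Drug suspended in DMSO/saline buffered to pH 7.4, dosed ip once daily on days 2–9 (8 treatments); screening dose 50 mg/kg. Mice monitored daily for survival; ILS (%) = (MST treated/MST vehicle control ×100) − 100; significance by Armitage trend test.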
For `COc1cc2nc(NC(=O)c3csc(N=C(N)N)n3)sc2cc1OC`, the ILS came to 5.

For the molecule `COc1ccc(Cl)c2sc(NC(=O)c3csc(N=C(N)N)n3)nc12`, the ILS is recorded as 69.

`COc1ccc2sc(NC(=O)c3csc(N=C(N)N)n3)nc2c1C` gave an ILS of 57.

Turning to `COc1ccc(C(F)(F)F)c2sc(NC(=O)c3csc(N=C(N)N)n3)nc12`, the ILS is 17.

`Cc1cc(C(F)(F)F)cc2sc(NC(=O)c3csc(N=C(N)N)n3)nc12`: the ILS is given as 19.

In the case of `Cc1cc(Cl)cc2sc(NC(=O)c3csc(N=C(N)N)n3)nc12`, the ILS is 15.

In turn, `N=C(N)Nc1nc(C(=O)Nc2nc3c(F)ccc(F)c3s2)cs1` registered an ILS of 26.

`N=C(N)Nc1nc(C(=O)Nc2nc3cc(Cl)c(C(N)=O)cc3s2)cs1` registered an ILS of 42.

Take `CCOc1ccc2nc(NC(=O)c3csc(N=C(N)N)n3)sc2c1`: the ILS came to 6.

Take `CCOc1ccc(F)c2sc(NC(=O)c3csc(N=C(N)N)n3)nc12`: the ILS came out at 53.

For `N=C(N)Nc1nc(C(=O)Nc2nc3cc(F)c(F)cc3s2)cs1`, the ILS was determined as 62.

For `CCCCCS(=O)(=O)c1ccc2nc(NC(=O)c3csc(N=C(N)N)n3)sc2c1`, the ILS is reported as 30.

`Cc1cc(C)c2nc(NC(=O)c3csc(N=C(N)N)n3)sc2c1` showed an ILS of 64.

With `CCOc1ccc(Cl)c2sc(NC(=O)c3csc(N=C(N)N)n3)nc12`, the ILS was found to be 75.

In turn, `COc1ccc2nc(NC(=O)c3csc(N=C(N)N)n3)sc2c1` returned an ILS of 7.5.

`N=C(N)Nc1nc(C(=O)Nc2nc3c(F)cccc3s2)cs1`: the ILS turned out to be 38.

Take `Cl.N=C(N)Nc1nc(C(=O)Nc2nc3ccc(S(N)(=O)=O)cc3s2)cs1`: the ILS was 1.

`CCCCOc1ccc2nc(NC(=O)c3csc(N=C(N)N)n3)sc2c1.Cl` came in with an ILS of 59.

With `CC(C)c1cccc2sc(NC(=O)c3csc(N=C(N)N)n3)nc12.Cl`, the ILS stood at 24.

`Cl.N=C(N)Nc1nc(C(=O)Nc2nc3cc([N+](=O)[O-])ccc3s2)cs1` displayed an ILS of 57.

In the case of `CC(C)(C)c1ccc2nc(NC(=O)c3csc(N=C(N)N)n3)sc2c1.Cl`, the ILS came to 61.

`Cl.N#Cc1ccc2nc(NC(=O)c3csc(NC(=N)N)n3)sc2c1` registered an ILS of 53.

As to `Cl.N=C(N)Nc1nc(C(=O)Nc2nc3cc(O)ccc3s2)cs1`, the ILS was determined as 10.

On to `Cl.N=C(N)Nc1nc(C(=O)Nc2nc3cc(F)cc(F)c3s2)cs1`, for which the ILS turned out to be 22.

The molecule `Cc1c(Cl)ccc2sc(NC(=O)c3csc(N=C(N)N)n3)nc12.Cl` came in with an ILS of 73.

Take `COc1cccc2sc(NC(=O)c3csc(N=C(N)N)n3)nc12.Cl`: the ILS worked out at 45.

Molecule `Cl.N=C(N)Nc1nc(C(=O)Nc2nc3cc(-c4ccccc4)ccc3s2)cs1` returned an ILS of 18.

On to `CCOc1ccc2sc(NC(=O)c3csc(N=C(N)N)n3)nc2c1.Cl`, for which the ILS came to 44.

Consider `Cl.N=C(N)Nc1nc(C(=O)Nc2nc3c(O)cccc3s2)cs1`, for which the ILS amounted to 14.

The molecule `Cl.N=C(N)Nc1nc(C(=O)Nc2nc3ccc([N+](=O)[O-])cc3s2)cs1` returned an ILS of 51.7.

The molecule `Cc1ccc(F)c2sc(NC(=O)c3csc(N=C(N)N)n3)nc12.Cl` showed an ILS of 53.

`Cl.N=C(N)Nc1nc(C(=O)Nc2nc3ccc(Cl)cc3s2)cs1` gave an ILS of 58.

Regarding `Cl.N=C(N)Nc1nc(C(=O)Nc2nc3cccc(-c4ccccc4)c3s2)cs1`, the ILS amounted to 49.

`Cc1cccc2sc(NC(=O)c3csc(N=C(N)N)n3)nc12.Cl`: the ILS turned out to be 44.

In turn, `CCCc1ccc2nc(NC(=O)c3csc(N=C(N)N)n3)sc2c1.Cl` showed an ILS of 21.5.

For `Cc1cc2nc(NC(=O)c3csc(N=C(N)N)n3)sc2cc1C.Cl`, the ILS amounted to 18.

Regarding `Cl.N=C(N)Nc1nc(C(=O)Nc2nc3ccccc3s2)cs1`, the ILS worked out at 15.

Molecule `CCc1cc(C#N)cc2sc(NC(=O)c3csc(N=C(N)N)n3)nc12.Cl` registered an ILS of 38.

`Cl.N=C(N)Nc1nc(C(=O)Nc2nc3ccc(Cl)c(C(F)(F)F)c3s2)cs1` displayed an ILS of 69.

In turn, `CCc1ccc2nc(NC(=O)c3csc(N=C(N)N)n3)sc2c1.Cl` came in with an ILS of 33.

The molecule `CCCCOc1ccc2sc(NC(=O)c3csc(N=C(N)N)n3)nc2c1.Cl` came in with an ILS of 34.5.

Molecule `CSc1ccc2sc(NC(=O)c3csc(N=C(N)N)n3)nc2c1.Cl` gave an ILS of 1.

`CC(C)Oc1ccc2sc(NC(=O)c3csc(N=C(N)N)n3)nc2c1.Cl` showed an ILS of 23.

For `CSc1cccc2sc(NC(=O)c3csc(N=C(N)N)n3)nc12.Cl`, the ILS was 9.

With `Cc1c(F)ccc2sc(NC(=O)c3csc(N=C(N)N)n3)nc12.Cl`, the ILS was 62.

In the case of `Cc1cc(F)cc2sc(NC(=O)c3csc(N=C(N)N)n3)nc12.Cl`, the ILS is listed as 29.

For `CS(=O)(=O)c1ccc2sc(NC(=O)c3csc(N=C(N)N)n3)nc2c1`, the ILS is on record as 1.

For the molecule `N=C(N)Nc1nc(C(=O)Nc2nc3cc(Cl)c(Cl)cc3s2)cs1`, the ILS is listed as 71.

Consider `COc1cc([N+](=O)[O-])cc2sc(NC(=O)c3csc(N=C(N)N)n3)nc12`, for which the ILS is 20.

The molecule `N=C(N)Nc1nc(C(=O)Nc2nc3c(Cl)cccc3s2)cs1` came in with an ILS of 18.

`N=C(N)Nc1nc(C(=O)Nc2nc3cccc(C(F)(F)F)c3s2)cs1` had an ILS of 35.

As for `COc1cc2nc(NC(=O)c3csc(N=C(N)N)n3)sc2cc1Cl`, the ILS amounted to 21.

The molecule `CC(C)c1ccc2nc(NC(=O)c3csc(N=C(N)N)n3)sc2c1` displayed an ILS of 38.

For `N=C(N)Nc1nc(C(=O)Nc2nc3cc(F)c(Cl)cc3s2)cs1`, the ILS was 75.

In turn, `N=C(N)Nc1nc(C(=O)Nc2nc3cc(F)c(O)cc3s2)cs1` came in with an ILS of 23.

The molecule `N=C(N)Nc1nc(C(=O)Nc2nc3ccc(-c4ccccc4)cc3s2)cs1` registered an ILS of 67.

With `Cc1ccc2nc(NC(=O)c3csc(N=C(N)N)n3)sc2c1`, the ILS was found to be 37.3.

The molecule `N=C(N)Nc1nc(C(=O)Nc2nc3cc(Cl)c(F)cc3s2)cs1` returned an ILS of 41.

With `CSc1ccc2nc(NC(=O)c3csc(N=C(N)N)n3)sc2c1`, the ILS amounted to 25.5.

`N=C(N)Nc1nc(C(=O)Nc2nc3c([N+](=O)[O-])cccc3s2)cs1`: the ILS was 30.

On to `N=C(N)Nc1nc(C(=O)Nc2nc3ccc(F)cc3s2)cs1`, for which the ILS is given as 38.8.

Regarding `N=C(N)Nc1nc(C(=O)Nc2nc3cc(F)ccc3s2)cs1`, the ILS is recorded as 67.6.

For `N=C(N)Nc1nc(C(=O)Nc2nc3ccc(C(N)=O)cc3s2)cs1`, the ILS is on record as 1.
